Laboratory results from ChEMBL document CHEMBL1130251, “Enzymatic properties of the unnatural beta-L-enantiomers of 2',3'-dideoxyadenosine and 2',3'-didehydro-2',3'-dideoxyadenosine” (J Med Chem, 1997).

Experiments:
[1] = molecular target: T1, Adenosine deaminase (Bos taurus) (UniProt P56658); experiment: Inhibitory activity against bovine adenosine deaminase; very weak substrate or inhibitor
T1 sequence (whole entry): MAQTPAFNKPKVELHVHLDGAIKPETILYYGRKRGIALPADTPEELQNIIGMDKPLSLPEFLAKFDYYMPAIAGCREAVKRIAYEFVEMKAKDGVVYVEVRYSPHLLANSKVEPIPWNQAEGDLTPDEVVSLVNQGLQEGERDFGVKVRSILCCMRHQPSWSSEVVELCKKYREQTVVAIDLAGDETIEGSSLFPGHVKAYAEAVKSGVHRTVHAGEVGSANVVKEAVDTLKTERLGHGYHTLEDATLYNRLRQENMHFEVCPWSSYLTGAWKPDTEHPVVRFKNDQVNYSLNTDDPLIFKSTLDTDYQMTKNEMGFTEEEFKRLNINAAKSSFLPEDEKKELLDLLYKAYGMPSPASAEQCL
Method in brief: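 Adenosine deaminase (calf intestinal mucosa, type VIII) at 37 °C in 50 mM phosphate pH 7.5. Substrate tests used 20–80 μM nucleoside and 0.01–1 unit enzyme, with HPLC product analysis. Inhibition was read by UV spectrometry with adenosine 20–100 μM. Ki was taken from Lineweaver–Burk plots assuming competitive inhibition.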

[2] = Inhibitory activity against purine nucleoside phosphorylases from human blood and calf spleen; NS, NI/Ino=nonsubstrate, noninhibitor/inhibitor; type: tissue-based
Method in brief: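 Purine nucleoside phosphorylase from calf spleen (0.18 unit·mL⁻¹) or human blood (9 units·mL⁻¹) at 37 °C in 50 mM phosphate pH 7.5. Substrate tests used 50 μM nucleoside. Inhibition used 40 μM inosine with 100 μM test compound. Reaction media were analysed by C-18 HPLC.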

[3] = tested on: Nc1ncnc2c1ncn2[C@H]1C=C[C@@H](CO)O1; experiment: Inhibitory activity against human deoxycytidine kinase
Method in brief: (§1)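 Recombinant human deoxycytidine kinase (expressed in E. coli, purified) at 37 °C. Monophosphate formation measured by C-18 HPLC. Km and Vm from Lineweaver–Burk plots.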

[4] = tested on: Nc1ncnc2c1ncn2[C@H]1CC[C@@H](CO)O1; experiment: Inhibitory activity against Cytidine Kinase; method in brief: as §1

Chain of Deoxycytidine kinase (Homo sapiens), P27707 (P27707 whole entry): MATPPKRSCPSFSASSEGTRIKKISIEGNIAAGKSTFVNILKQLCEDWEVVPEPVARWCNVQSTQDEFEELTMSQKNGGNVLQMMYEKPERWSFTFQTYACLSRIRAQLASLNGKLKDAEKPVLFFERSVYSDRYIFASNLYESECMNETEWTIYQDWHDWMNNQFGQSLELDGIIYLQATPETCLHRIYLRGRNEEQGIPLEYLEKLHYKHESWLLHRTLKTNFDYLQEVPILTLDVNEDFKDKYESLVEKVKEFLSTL

Row | Molecule | inhibition [1] | Km [2] | Km [3] [µM] | Km [4] [µM]
1 | Nc1ncnc2c1ncn2[C@H]1C=C[C@@H](CO)O1 | very weak substrate or inhibitor | NS, NI/Ino | – | –
2 | Nc1ncnc2c1ncn2[C@H]1CC[C@@H](CO)O1 | – | NS, NI/Ino | – | –
3 | Deoxycytidine kinase (Homo sapiens), P27707 | – | – | 620 | 220
